Source: PubChem BioAssay (several laboratories)
proCasp7 act = counter-screen: procaspase-7 (human) activation. P55210. recombinant procaspase-7, Ac-DEVD-pNA absorbance 405 nm; D23A/D198A/D206A triple mutant, cannot self-cleave; scale: DMSO 0, 5 µM enzyme 100. activation, % at 8.5 µM. 330,000 tested, 0.093% active;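 active = percent activation above the screen-wide mean plus 3 SD, cut at about 25% in these data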
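Material: Procaspase-7 triple mutant (PC-7 D3A) | Quantity: 2 µM procaspase-7 mutant as dispensed | Reagent: DEVD-pNA substrate | Times: 1 h preincubation, 2 h reaction | Technique: 405 nm absorbance of p-nitroaniline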
IMP-1 inhibitor = blocks Pseudomonas aeruginosa IMP-1 metallo-beta-lactamase; inhibition, % at 5.6 µM; AID 1556; 290,000 tested, 0.45% active; purified IMP-1, nitrocefin hydrolysis, epi-absorbance fluorescence;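 active = inhibition above the mean plus 3 SD of all compounds in the same screening run, cut at about 4.5% in these data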
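System: purified recombinant IMP-1 beta-lactamase. Medium: Zinc- and detergent-supplemented HEPES buffer, pH 7.1. Compound: one 5.6 µM dose […]. Schedule: 15 min preincubation plus 25 min reaction at 25 °C. Technique: Epi-absorbance fluorescence, 480 nm excitation, 530 nm emission.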
procasp3 activ = activators of human procaspase-3 | activation, % at 8.5 µM | 330,000 tested, 0.11% active | recombinant procaspase-3 D3A, Ac-DEVD-pNA absorbance 405 nm | AID 463141 | P42574;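 active = activation above the mean of all tested compounds plus 3 SD, cut at about 21% in these data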
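Assay system – Procaspase-3 D3A mutant, all three cleavage aspartates alanine · Controls – DMSO-only low control, 5 µM PC-3 D3A high control · Schedule – 1 h compound preincubation, 2 h substrate hydrolysis at 25 °C · Signal – 405 nm absorbance of p-nitroaniline, reads at 0 and 120 min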
VIM-2 inhibitor = inhibitors of Pseudomonas aeruginosa VIM-2 metallo-beta-lactamase; purified VIM-2, nitrocefin hydrolysis, epi-absorbance fluorescence; inhibition, % at 5.6 µM; 290,000 tested, 0.89% active; AID 1527;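 active = inhibition above the mean of all tested compounds plus 3 SD, cutoff set per screening run, cut at about 7.5% in these data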;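 note: red hydrolysis product quenches plate fluorescence so inhibitors raise well fluorescence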
Neddylation inh = blocks human cullin neddylation | P61081+Q13564 | TR-FRET cullin neddylation, biochemical | calls only at 25 µM | 360,000 tested, 0.58% active | AID 651699; in the data active = inhibition above about 36%
Target sequence (P61081 whole entry, looked up): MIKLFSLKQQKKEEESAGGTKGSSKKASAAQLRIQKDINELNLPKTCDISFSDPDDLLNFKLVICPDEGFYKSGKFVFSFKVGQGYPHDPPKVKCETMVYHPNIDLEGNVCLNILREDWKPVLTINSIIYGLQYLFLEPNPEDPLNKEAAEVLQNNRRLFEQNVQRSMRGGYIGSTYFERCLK
Target sequence (Q13564 whole entry, looked up): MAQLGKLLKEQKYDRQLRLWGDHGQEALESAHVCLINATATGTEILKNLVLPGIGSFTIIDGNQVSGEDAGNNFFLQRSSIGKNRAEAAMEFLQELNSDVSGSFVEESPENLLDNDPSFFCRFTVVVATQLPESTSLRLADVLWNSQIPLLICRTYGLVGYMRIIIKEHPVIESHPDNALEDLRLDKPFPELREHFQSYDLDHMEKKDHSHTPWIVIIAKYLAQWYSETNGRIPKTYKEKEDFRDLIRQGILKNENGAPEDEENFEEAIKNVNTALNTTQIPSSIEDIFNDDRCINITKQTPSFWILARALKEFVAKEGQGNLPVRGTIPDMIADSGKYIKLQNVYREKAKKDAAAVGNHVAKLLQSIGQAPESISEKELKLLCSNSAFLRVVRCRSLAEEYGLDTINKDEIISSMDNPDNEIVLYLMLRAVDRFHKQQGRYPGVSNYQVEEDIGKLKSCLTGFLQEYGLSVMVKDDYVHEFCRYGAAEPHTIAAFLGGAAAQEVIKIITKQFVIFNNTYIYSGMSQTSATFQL
PolyA inhibitor = yeast polyadenylation inhibition | S. cerevisiae SKY197-pL101 polyadenylation reporter, beta-gal luminescence; efflux-impaired pdr1/pdr3 knockout yeast; score 100 = 6 SD above DMSO | activity score, % at 12 µM | 300,000 tested, 0.02% active | AID 1875;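 active = lowest replicate activity score at least 50, where 100 means six control SD above control mean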;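 note: yeast exposed to compound for 9 h at 30 °C; higher score means more reporter readthrough which indicates perturbed polyadenylation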
Numbers stand for hits; . = inactive; / = no result given; + = active, no number. Most compounds without a hit are left out; they make up all but 1.7% or so of the library.

SMILES	proCasp7 act	IMP-1 inhibitor	procasp3 activ	VIM-2 inhibitor	Neddylation inh	PolyA inhibitor
CC1CCc2c(sc(NC(=O)c3ccccc3C(=O)O)c2C#N)C1 (stereo unspecified)	.	.	.	.	.	.
CC1(C)Cc2cccc(OC(=O)NCCc3ccc(F)cc3)c2O1	/	/	/	/	.	/
Cc1cc(C)c2ccc(C(=O)O)nc2c1O	.	.	.	9.7	.	.
COc1cccc(/C(O)=C2/C(=O)C(=O)N(CCN3CCOCC3)C2c2cccnc2)c1 (stereo unspecified)	.	.	.	.	.	.
COc1ccc(Nc2ncnc3c2c(C)c(C)n3CCCN(C)C)cc1	.	.	.	.	.	.
Cc1c2c(n3c(nc4ccccc43)c1C#N)N(c1ccccc1)CC2	/	.	/	.	/	/
Cc1ccc(Cn2cc(CCC(=O)O)c3ccccc32)cc1	.	13	.	.	.	.
NC(=O)c1ccc(-n2nnnc2SCC(=O)c2ccc(O)c(O)c2)cc1	.	.	.	11	.	.
CCOc1ccc(NC(=O)c2cc3c(C)nc4ccccc4c3o2)cc1	.	.	.	.	/	.
CC(=O)c1ccc(-c2ccc(C(=O)N(C)Cc3nc4ccccc4c(=O)[nH]3)o2)cc1	.	/	.	/	+	/
Cc1c(O)c(CN2CCCC2)cc2c1oc(=O)c1ccccc12	.	.	.	9.0	.	.
Cc1nn(C)cc1NC(=O)c1cc2nc(-c3ccco3)cc(C(F)(F)F)n2n1	.	.	.	.	.	.
Cc1cccc(NC(=S)N/N=C/c2cccn2Cc2ccc(F)cc2)c1	.	.	.	.	+	.
Cc1c2c(n3c(nc4ccccc43)c1C#N)N(CCN(C)C)CC2	.	.	.	11	/	.
COc1ccc(C2CC(c3ccccc3Br)=NN2c2ccc(S(N)(=O)=O)cc2)cc1 (stereo unspecified)	.	/	.	/	/	/
COC(=O)c1nnn(-c2cccc(Cl)c2)c1C(=O)OC	.	.	.	.	.	.
COC(=O)CSc1nc2ccc(N)cc2s1	.	.	.	.	.	.
Cc1sc2nc(COC(=O)CNC(=O)c3ccc(C(C)(C)C)cc3)[nH]c(=O)c2c1C	.	8.6	.	.	.	.
Cc1ccc(OCC(O)CN2CCN(c3ccccc3)CC2)cc1 (stereo unspecified)	.	.	.	.	.	.
N#CCCN(C(=O)CN1C(=O)NC2(CCCC2)C1=O)c1ccccc1F	.	.	.	.	.	.
O=[N+]([O-])c1cc(Cc2ccccc2)cc(C=Nc2ccc(N3CCOCC3)cc2)c1O	.	8.8	.	.	.	.
Cc1ccc(Nc2nc(C)nc3c2oc2ccccc23)cc1	.	.	.	.	+	.
Cc1nc(-c2ccccc2)ccc1C(=O)O	.	.	.	.	.	.
COC(=O)Cn1c2ccc(Cl)cc2c2nc(C)sc21	.	.	.	.	.	.
OCCCNc1c2ccccc2nc2ccccc12	.	.	.	8.3	.	.
SMILES	proCasp7 act	IMP-1 inhibitor	procasp3 activ	VIM-2 inhibitor	Neddylation inh	PolyA inhibitor
CCOC(OCC)c1cn(Cc2ccc3c(c2)C(=O)c2ccccc2C3=O)nn1	.	.	.	9.9	/	.
COC(=O)c1ccc(NC(=O)c2ccc3c(c2)OCO3)cc1	.	.	.	.	.	.
COc1ccccc1NS(=O)(=O)c1cccc(C(=O)N/N=C/c2c(CO)cnc(C)c2O)c1	.	/	.	/	+	/
O=[N+]([O-])c1ccc(/C=C/C2=NN(c3ccccc3)C(c3ccco3)C2)cc1 (stereo unspecified)	.	.	.	.	.	/
Cc1nc2ccccc2c2oc(C(=O)NC3CC3)cc12	.	.	.	8.4	.	.
COc1ccc(OC)c(NC(=O)CSc2nnc(-c3ccco3)n2-c2ccc(C(=O)O)cc2)c1	.	.	.	.	.	.
O=C(O)c1ccc(/C=N/Nc2nc3ccccc3[nH]2)cc1	.	.	.	.	.	.
CC1CCC(NC(=O)Cn2c(=O)oc3cc(S(=O)(=O)N4CCCC4)ccc32)CC1 (stereo unspecified)	.	4.9	.	.	.	.
CCSc1ccccc1C(=O)Nc1ccc([N+](=O)[O-])cc1OC	.	.	.	.	.	.
